Source: PubChem BioAssay (Broad Institute)
EBV LMP1 NFkB – reduces LMP1-driven NF-kappaB luciferase signal. LMP1-induced NF-kappaB luciferase reporter cells, luminescence. inhibition, % at 12.5 µM. 0.69% of 350,000 active; in the data active means inhibition above about 41%;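 further: 0% = neutral control wells and 100% = reference inhibitor control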
FN deposit inh – fibronectin deposition inhibition | AID 743247 | 0.086% of 350,000 active | inhibition, % at 12.6 µM | AH1F fibroblasts, Alexa488-fibronectin deposition fluorescence, overnight;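 active means mean inhibition across replicates of 30% or more, regardless of how many single replicates reach that level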;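 further: positive control wells lacked labelled fibronectin entirely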
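Assay system: AH1F fibroblasts assembling fluorescent fibronectin matrix; Amount: 10000 AH1F cells per well; Buffer or medium: DMEM, 2% serum; Probe or stimulus: Alexa488-fibronectin, 24 nM final in well; Doses: single compound dose, delivered by pin transfer; Incubation: 1 h adhesion, overnight exposure; Measured by: fluorescence 485/525 nm; Read-out: fibronectin deposition inhibition.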
Shn3 inh set2 – Schnurri-3 reporter inhibition in Clone20 osteoblasts | Clone20 osteoblast Shn3 3'UTR firefly luciferase, 24 h | inhibition, % at 12.5 µM | 0.52% of 360,000 active | AID 588674;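 active means mean inhibition of at least 75% with every replicate also reaching 75%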;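 further: 0% = median of neutral control wells and 100% = pilot-screen positive control compound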
EWS-Fli inh – EWS/Fli transcriptional activity inhibition; A673 NR0B1-luciferase reporter, viability-normalised; inhibition, % at 12.6 µM; 0.67% of 350,000 active; AID 651661;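 active means mean inhibition of at least 50% after viability correction, with every replicate also passing that limit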;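 further: firefly luciferase signal divided by Alamar Blue viability fluorescence both relative to DMSO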
PAX8 inh HTS – PAX8 transcriptional activity inhibition | RMG-I TPO-luciferase reporter, SteadyGlo, 24 h | inhibition, % at 12.6 µM | 1.2% of 360,000 active | AID 652154;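 active means mean replicate inhibition at least 60% with every replicate also reaching 60%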;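 further: luciferase light reporting Pax8 driven TPO promoter activity; plate controls were median of neutral control wells for no effect and mitoxantrone controls for full effect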
aSyn 5UTR inh – MLPCN primary screen, SNCA 5' untranslated region. 0.82% of 300,000 active. inhibition, % (tested at 7.5 µM). alpha-synuclein 5'UTR reporter, inhibitor activity; in the data active means inhibition above about 60%;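 further: H4 neuroglioblastoma cells stably carrying SNCA 5'UTR luciferase fusion; 0% = DMSO wells and 100% = positive control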
* = called active by the depositor; . = not tested or not shown; ! = not active in a repeat. Only some compounds are listed: those with a hit (about 2.1% of all), similar ones and a draw of the others.

SMILES	EBV LMP1 NFkB	FN deposit inh	Shn3 inh set2	EWS-Fli inh	PAX8 inh HTS	aSyn 5UTR inh
Cc1noc(C)c1COc1cccc(C(=O)OCC(=O)N2CC(=O)Nc3ccccc32)c1	-23	.	13	.	-5	65*
O=C(C1CC1)N1C[C@@H]2N[C@H](C1)C2c1ccc(-c2ccccc2F)cc1 (stereo partly specified)	.	10	.	11	87*!	.
O=C(c1ccc(F)cc1)N1CC(=O)N2[C@H](CO)[C@H](c3ccc(C#CC4CC4)cc3)[C@H]2C1	.	-2	.	4	10	.
Cc1ccc(C2=NN(C(=O)CCl)C(c3cccs3)C2)o1 (stereo unspecified)	35	1	9	48	65*	-49
C[C@H](CO)N1C[C@H](C)[C@@H](CN(C)Cc2ccc(F)cc2)Oc2ncc(C#Cc3cccnc3)cc2C1=O	.	.	.	2	-6	.
C[C@@H]1CN([C@@H](C)CO)C(=O)c2cc(/C=C/c3ccccc3)cnc2O[C@@H]1CN(C)C(=O)Cc1cccnc1	.	3	.	-4	-4	.
COc1ccc(S(=O)(=O)N2c3cc(Cl)ccc3Oc3nc4ccccc4nc32)cc1	-2	.	13	.	.	100*
N#Cc1ccc(-c2csc(NNC(=O)c3ccc(Br)cc3)n2)cc1	55*	.	8	.	.	35
COC(=O)c1cccc(NC(=O)c2onc3c2CCCC3)c1	-1	7	-26	35	-118	79*
CO[C@H]1CN(C)C(=O)c2ccc(NC(=O)C3CCOCC3)cc2OC[C@H](C)NC[C@@H]1C	.	4	.	.	.	.
C[C@@H]1CCCCO[C@@H](CN(C)Cc2ccc(Cl)c(Cl)c2)[C@@H](C)CN([C@@H](C)CO)C(=O)c2cc(NS(=O)(=O)c3ccc(F)cc3)ccc2O1	.	5	.	2	-3	.
C[C@@H]1CN([C@@H](C)CO)C(=O)c2cc(NC(=O)CCC(F)(F)F)ccc2O[C@@H](C)CCCCO[C@@H]1CN(C)Cc1ccccc1	.	-1	.	-2	-21	.
Cn1c(NCc2ccccc2Cl)nc2ccccc21	-29	-9	-38	-99	-194	-164
COc1ccc([C@H]2CC(=O)C=C(c3cc(C)ccc3OC)C2)cc1	1	-2	-3	60*	19	.
C[C@@H]1CN([C@@H](C)CO)C(=O)c2cc(NC(=O)c3ccccc3)ccc2O[C@@H](C)CCCCO[C@@H]1CN(C)S(=O)(=O)c1ccc(Cl)cc1	.	.	.	5	21	.
O=C(C[C@H]1CC[C@@H]2[C@H](COC[C@H](O)CN2C(=O)Nc2ccc(C(F)(F)F)cc2)O1)NC1Cc2ccccc2C1	.	-19	.	1	17	.
CC[n+]1c(/C=C/N(C)c2ccccc2)oc2ccc(Cl)cc21	5	9	51	6	31	18
COc1cc2nc(N3CCN(c4cc(C)ccc4C)CC3)nc(N)c2cc1OC	4	4	94*	60*	31	95*
CC(=O)Nc1ccc(S(=O)(=O)c2ccnc3cc(Cl)ccc23)cc1	14	11	-6	4	110*	.
C[C@H](CO)N1C[C@H](C)[C@H](CN(C)Cc2ccc(Cl)c(Cl)c2)OCCCC[C@H](C)Oc2ccc(NC(=O)c3ccccc3)cc2C1=O	.	17	.	6	7	.
C[C@@H]1CN([C@H](C)CO)C(=O)c2cc(C#Cc3ccccc3F)cnc2O[C@@H]1CN(C)C(=O)C1CC1	.	.	.	-14	.	.
COc1ccc(S(=O)(=O)Nc2ccc3c(c2)C(=O)N([C@@H](C)CO)C[C@H](C)[C@@H](CN(C)S(=O)(=O)c2cccs2)OCCCC[C@H](C)O3)cc1	.	-2	.	8	41	.
C[C@@H]1CCCCO[C@H](CN(C)C(=O)Nc2ccc(C(F)(F)F)cc2)[C@@H](C)CN([C@@H](C)CO)C(=O)c2cc(NS(=O)(=O)c3ccccc3)ccc2O1	.	-15	.	7	81*	.
CCC(Oc1ccccc1)C(=O)NC1CCCCCC1 (stereo unspecified)	4	.	-6	4	3	9
COc1ccc2c3c([nH]c2c1)[C@@H](CO)N(C(=O)NC(C)C)CC31CN(C(=O)C2CCCCC2)C1	.	.	.	-5	.	.
SMILES	EBV LMP1 NFkB	FN deposit inh	Shn3 inh set2	EWS-Fli inh	PAX8 inh HTS	aSyn 5UTR inh
CCN(CC)CCN1C(=O)/C(=C\c2ccc(Cl)c([N+](=O)[O-])c2)SC1=Nc1ccc(OC)cc1	30	4	96*	60*	54	74*
CCC(=O)Nc1cc(SCCO)cc([N+](=O)[O-])c1	-4	.	-11	.	.	-21
O=C(Nc1ccccc1)N1CCCCN2[C@H](CO)[C@H](c3ccc(-c4ccccc4F)cc3)[C@@H]2C1	.	.	.	4	-19	.
N#C[C@@H]1[C@H](c2ccc(-c3ccccc3F)cc2)[C@H](CO)N1C(=O)C1CCC1	.	-17	.	2	3	.
CCCCCCCCN1C(=O)[C@@H](CC(=O)N2CCSCC2)C[C@@]2(C(=O)OC)C1=C[C@H](C1CCCC1)O[C@@H]2C	.	2	.	9	-20	.
COc1ccc(C)cc1NC(=O)C1CCCN(S(=O)(=O)c2cccc3nonc23)C1 (stereo unspecified)	3	6	3	-2	141*	2
O=C(NCc1ccccc1)[C@@H]1[C@@H](CO)[C@@H]2Cn3c(ccc(-c4cccc(F)c4)c3=O)[C@H]1N2	.	.	.	-3	.	.
COc1cnc(-c2ccccn2)nc1N(C)c1ccccc1	12	4	89*	-13	-3	89*
C[C@@H]1CCCCO[C@@H](CN(C)S(=O)(=O)c2ccc(Cl)cc2)[C@H](C)CN([C@H](C)CO)C(=O)c2cc(NC(=O)Cc3ccccc3)ccc2O1	.	.	.	15	62*	.
COCC(=O)Nc1ccc2c(c1)C(=O)N(C)[C@@H]1CC[C@@H](CC(=O)Nc3ccccc3)O[C@H]1CO2	.	2	.	4	5	.
C[C@H]1CCCCO[C@H](CN(C)Cc2ccncc2)[C@@H](C)CN([C@@H](C)CO)C(=O)c2cc(NC(=O)Nc3ccc(C(F)(F)F)cc3)ccc2O1	.	.	.	9	58	.
CCNC(=O)C[C@H]1CC[C@@H]2[C@@H](COc3ccc(NC(=O)c4cscn4)cc3C(=O)N2C)O1	.	-8	.	5	-45	.
O=C(NCC[C@@H]1CC[C@@H](NS(=O)(=O)c2cccc(F)c2)[C@@H](CO)O1)C1CCCCC1	.	-13	.	7	10	.
CCN(CC)S(=O)(=O)c1ccc(N2CCOCC2)c(NC(=O)c2cc(-c3ccccn3)nc3ccccc23)c1	13	.	19	14	78*	88*
C[C@H]1CCCCO[C@H](CN(C)S(=O)(=O)c2ccccc2)[C@@H](C)CN([C@@H](C)CO)C(=O)c2cc(NC(=O)Nc3ccc(C(F)(F)F)cc3)ccc2O1	.	-13	.	3	68*	.
O=C(C1=C(c2ccccc2)C(=O)c2ccccc2C1=O)c1ccccc1	90*	28	93*	61*	78*	-17
COC(=O)C[C@@H]1CC[C@H]2[C@H](COc3ccc(NC(=O)Cc4cccs4)cc3C(=O)N2C)O1	.	-2	.	9	-7	.
Cc1cccc(C(=O)N2CCN(c3ccc(C(F)(F)F)cn3)CC2)c1C	45*	.	1	.	.	13
S=C(NCCCN1CCOCC1)N1CCN(c2nc(-c3ccc(Cl)cc3)cs2)CC1	44*	3	1	28	39	-8
C[C@H]1CCCCO[C@@H](CN(C)S(=O)(=O)c2cccs2)[C@@H](C)CN([C@@H](C)CO)C(=O)c2cc(NC(=O)C3CCCCC3)ccc2O1	.	.	.	11	.	.
